Assay results as given in PMC5386783 (Nature medicine, 2016).
Values joined by “and” are separate entries in the source; they are usually repeats but may differ in a detail not shown here. Identical values can stand only once. Each block holds one molecule with its values, some of them ahead of it.

Experiments:
ZIKV [1] = assay: ZIKV NS1 expression; type: cell-based, Zika virus; settings: SNB-19 cells; three strains; dose-dependent
Summary of the method: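 SNB-19 cells were treated with titrated test compound 1 h before FSS-13025, PRVABC59 or MR766 (MOI 1) and harvested at 24 h for NS1 western blot. NS1/GAPDH bands were normalised to DMSO. Secreted NS1 in the medium after 24 h was measured by NS1 ELISA kit. n = 3 cultures; one-way ANOVA versus DMSO or the 0 μM group.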

ZIKV [2] = assay: Intracellular ZIKV RNA levels; type: cell-based, Zika virus; settings: read-out: IC50, intracellular ZIKV RNA levels
Summary of the method: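 SNB-19 cells, astrocytes or hNPCs (~3×10^5/well, 12-well) were treated with test compound 1 h before ZIKV (MOI 0.5–1) and harvested 24–48 h post-infection. Total RNA (500–1000 ng) was reverse-transcribed with random hexamers. SYBR qPCR used ZIKV NS1 primers, with GAPDH as the endogenous control. Fold change was calculated by ΔΔCT, normalised to control cells.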

ZIKV [3] = assay: ZIKV production from SNB-19 cells, focus-forming unit assay on Vero cells; type: cell-based, Zika virus; settings: for concentrations suppressing production of infectious ZIKV particles: PRVABC59, MOI = 0.5, 24 hours post infection
ZIKV [4] = assay: Time-of-addition experiment in SNB-19 cells; type: cell-based, Zika virus; settings: PRVABC59, MOI = 1, 10 μg/ml anti-AXL antibody, 2 μM Niclosamide, 92 μM PHA-690509
Summary of the method: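 SNB-19 cells received test compound or 10 μg/ml anti-AXL antibody either 1 h before or 4 h after PRVABC59 infection (MOI 1). NS1 was detected by western blot, and NS1/GAPDH band intensities were normalised to DMSO. n = 3 cultures; one-way ANOVA versus DMSO.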

astrocytes = assay: Astrocyte viability, compound toxicity; type: cell-based; settings: at levels lower than 3 μM
Summary of the method: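 Cells were seeded in 96-well plates and, one day later, treated with test compound for 24–48 h without virus. Viability was then read with a CellTiter-Glo luminescent ATP substrate.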

ZIKV [5] = assay: ZIKV infection and production in hNPCs and astrocytes; type: cell-based, Zika virus; settings: PRVABC59
Summary of the method: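 Astrocytes were treated with test compound 1 h before PRVABC59 (MOI 0.5), fixed 24 h post-infection, and immunostained for ZIKV envelope protein with DAPI. Stained cells were counted. Virus released into culture supernatant was titrated as focus-forming units on Vero cells.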

[6] = ref WHO http://apps.who.int/medicinedocs/en/d/Jh2922e/3.1.3.html; cited from earlier work
[7] = test system: ZIKV-induced caspase-3 activity; assay: Caspase-3/7 activity assay in ZIKV-infected SNB-19 cells; type: cell-based; settings: Homo sapiens, SNB-19, read-out: IC50, caspase activity
Summary of the method: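 SNB-19 cells (250/well, PDL-coated 1536-well) were grown 16 h at 37 °C/5% CO2, given pin-transferred test compound for 30 min, then ZIKV at 2 FFU/cell for 6 h. Caspase-Glo 3/7 reagent was added for 30 min at room temperature and luminescence read. Uninfected cells were 0% and infected cells 100%. Confirmation used 11-point 1:3 dilutions, n = 3, and IC50 came from curve fits.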

SNB-19 cells = assay: ATP content cell viability assay in ZIKV-infected SNB-19 cells; type: cell-based; settings: Homo sapiens, SNB-19, read-out: IC50, cell viability
forebrain-specific hNPCs = type: cell-based, human
Summary of the method: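 Forebrain hNPCs were derived from iPSCs via embryoid bodies, rosettes and neurospheres. Monolayers were exposed to ZIKV FSS-13025 (MOI 0.04–0.08) ± test compound and immunostained 72 h later for ZIKV envelope, cleaved caspase-3 and DAPI; %Cas3+/DAPI cells, mean ± s.e.m., n = 3 cultures, one-way ANOVA. C1–2 iPSC forebrain organoids: exposed on day 18 for 24 h, fresh medium 9 more days, then fixed and immunostained.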

[8] = oral delivery, BID, × 4 days; cited from earlier work
activated caspases = settings: cited from earlier work
[9] = cited from earlier work
hNPC [10] = assay: hNPC proliferation after ZIKV infection with compound treatment; type: cell-based, human; settings: ZIKV-infected hNPCs
hNPC [11] = assay: hNPC proliferation in brain organoids, compound alone without ZIKV; type: cell-based, human; settings: PHA-690509 1 μM, Seliciclib 5 μM
ZIKV [12] = assay: ZIKV production from iPSC-derived human astrocytes, FFU assay; type: cell-based, Zika virus; settings: read-out: IC50, ZIKV production upon infection of human astrocytes; PRVABC59

IC50 (ZIKV [2]; Zika virus): 370 nM
SMILES: O=C(Nc1ccc([N+](=O)[O-])cc1Cl)c1cc(Cl)ccc1O [Niclosamide]
inhibition of ZIKV as measured by NS1 expression (ZIKV [1]): inhibited all three strains of ZIKV
concentrations suppressing production of infectious ZIKV particles (ZIKV [3]): sub-micromolar concentrations
inhibition of ZIKV infection by time of addition (ZIKV [4]): effectively inhibited ZIKV infection when added either 1 hour before or 4 hours after virus inoculation
toxicity, astrocyte viability (astrocytes): minimal toxicity
ZIKV infection and production in hNPCs and astrocytes (ZIKV [5]): inhibited ZIKV infection and production
mutagenic, teratogenic or embryotoxic potential [6]: not been shown to be mutagenic, teratogenic or embryotoxic

SMILES: CC(C)c1nn(-c2c(Cl)cccc2Cl)c2nc(Cc3ccc(OCCO)cc3)[nH]c(=O)c12 [RGB-286147]
IC50 (ZIKV [3]; read-out: IC50, ZIKV production): 27 nM

SMILES: C[C@H](NC(=O)C(=O)Nc1ccccc1C(C)(C)C)C(=O)N[C@@H](CC(=O)O)C(=O)COc1c(F)c(F)cc(F)c1F [Emricasan]
IC50 [7]: 130 to 900 nM
IC50 (SNB-19 cells): 130 to 900 nM
suppression of ZIKV replication (ZIKV antigen) (forebrain-specific hNPCs; 2D and 3D cultures): does not suppress ZIKV replication
number of active (cleaved) caspase-3-expressing forebrain-specific hNPCs (forebrain-specific hNPCs; infected by FSS13025, monolayer and 3D organoid cultures): reduced
maximum concentration in human blood [8]: 2.36 μg/ml and 4.15 μM
overall concentration in human blood [8]: 1.90 μg/ml and 3.35 μM
activity against activated caspases in vitro (activated caspases): sub-to nano-molar activity
tolerability in human trials [9]: well tolerated in human trials without significant adverse events

SMILES: CC[C@H](CO)Nc1nc(NCc2ccccc2)c2ncn(C(C)C)c2n1 [Seliciclib]
rescue of ZIKV-induced reduction in hNPC proliferation (hNPC [10]): partially rescued
effect of treatment alone on hNPC proliferation in brain organoids (hNPC [11]): minimal effect

IC50 (ZIKV [2]): 1720 nM
IC50 (ZIKV [12]): ~200 nM
SMILES: CC(=O)Nc1ccc([C@H](C)C(=O)Nc2ncc(C(C)C)s2)cc1 [PHA-690509]
inhibition of ZIKV as measured by NS1 expression (ZIKV [1]): inhibited all three strains of ZIKV
concentrations suppressing production of infectious ZIKV particles (ZIKV [3]): sub-micromolar concentrations
inhibition of ZIKV infection by time of addition (ZIKV [4]): effectively inhibited ZIKV infection when added either 1 hour before or 4 hours after virus inoculation
toxicity, astrocyte viability (astrocytes): minimal toxicity
rescue of ZIKV-induced reduction in hNPC proliferation (hNPC [10]): partially rescued
ZIKV infection and production in hNPCs and astrocytes (ZIKV [5]): inhibited ZIKV infection and production
